Reference: ChEMBL document CHEMBL1146375, “Synthetic studies on novel benzimidazolopeptides with antimicrobial, cytotoxic and anthelmintic potential” (2007)
≈ marks a conversion by molar mass, not a printed value. Residues, ends and D or L forms follow the SMILES beside them. *: point of attachment. X1 = Cc1cc2nc(-c3ccc(O)c(C(=O)*)c3)[nH]c2cc1C

Experiments:
Bacillus subtilis [1] = assay: Antibacterial activity against Bacillus subtilis NCIM 2063 after 18 hrs by disc diffusion method; type: functional
In short: (§1)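 Modified Kirby-Bauer disc diffusion. Plates inoculated with spore suspension (about 6 × 10⁴ spores mL^-1). Sterile 6 mm paper discs carried test samples at 10 mg mL^-1; ciprofloxacin disc as reference, DMF disc as negative control. Plates held 18 h at 37 °C. Inhibition zone diameters (mm) averaged over triplicate sets.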

Staphylococcus aureus [2] = assay: Antibacterial activity against Staphylococcus aureus NCIM 2079 after 18 hrs by disc diffusion method; type: functional; in short: as §1
Pseudomonas aeruginosa [3] = assay: Antibacterial activity against Pseudomonas aeruginosa NCIM 2034 after 18 hrs by disc diffusion method; type: functional; in short: as §1
Escherichia coli [4] = assay: Antibacterial activity against Escherichia coli NCIM 2065 after 18 hrs by disc diffusion method; type: functional; in short: as §1
Candida albicans [5] = assay: Antifungal activity against Candida albicans MUCC 29 after 48 hrs by disc diffusion method; type: functional
In short: (§2)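 Agar well diffusion on plates inoculated with spore suspension in normal saline from cultures on Sabouraud's broth. Wells punched and loaded with test samples or griseofulvin at 10 mg mL^-1, with DMSO as negative control. Incubated 48 h at 37 °C.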

Microsporum audouinii [6] = assay: Antifungal activity against Microsporum audouinii MUCC 545 after 48 hrs by disc diffusion method; type: functional; in short: as §2
Trichophyton benhamiae [7] = assay: Antifungal activity against Trichophyton mentagrophytes MUCC 665 after 48 hrs by disc diffusion method; type: functional, Arthroderma benhamiae; in short: as §2
Aspergillus niger = assay: Antifungal activity against Aspergillus niger MUCC 177 after 48 hrs by disc diffusion method; type: functional; in short: as §2
Bacillus subtilis [8] = assay: Antibacterial activity against Bacillus subtilis NCIM 2063 after 18 hrs by tube dilution method; type: functional; details: NCIM 2063, 18 h
In short: (§3)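 Tube dilution MIC. Stock diluted in sterile broth to seven concentrations from 200 to 3.1 […]. Each tube inoculated with one loopful of test bacterium and incubated 18 h at 37 °C. MIC read from presence or absence of growth.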

Staphylococcus aureus [9] = assay: Antibacterial activity against Staphylococcus aureus NCIM 2079 after 18 hrs by tube dilution method; type: functional; details: NCIM 2079, 18 h; in short: as §3
Pseudomonas aeruginosa [10] = assay: Antibacterial activity against Pseudomonas aeruginosa NCIM 2034 after 18 hrs by tube dilution method; type: functional; details: NCIM 2034, 18 h; in short: as §3
Escherichia coli [11] = assay: Antibacterial activity against Escherichia coli NCIM 2065 after 18 hrs by tube dilution method; type: functional; details: NCIM 2065, 18 h
Candida albicans [12] = assay: Antifungal activity against Candida albicans MUCC 29 after 48 hrs by tube dilution method; type: functional
In short: (§4)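 Tube dilution MIC as for bacteria (seven concentrations, 200–3.1 […]), with DMSO in place of DMF. Tubes inoculated with fungal culture and incubated 48 h at 37 °C. MIC read from presence or absence of growth.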

Microsporum audouinii [13] = assay: Antifungal activity against Microsporum audouinii MUCC 545 after 48 hrs by tube dilution method; type: functional; in short: as §4
Trichophyton benhamiae [14] = assay: Antifungal activity against Trichophyton mentagrophytes MUCC 665 after 48 hrs by tube dilution method; type: functional, Arthroderma benhamiae; in short: as §4
Eudrilus [15] = assay: Anthelmintic activity against Eudrilus sp. assessed as mean paralyzing time; type: functional
In short: (§5)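 Earthworms exposed to test suspensions at 2 mg mL^-1 (0.2% w/v), made by triturating compound with Tween 80 (0.5%) and distilled water, then mechanically stirred 30 min. Mebendazole suspension prepared alike as reference. Paralysis and death times recorded; death confirmed by no movement in 50 °C water. Means from triplicate sets.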

Eudrilus [16] = assay: Anthelmintic activity against Eudrilus sp. assessed as mean death time; type: functional
In short: (§6)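 Earthworms exposed to test suspensions at 2 mg mL−1, prepared by triturating compound with Tween 80 (0.5%) and distilled water, stirring 30 min, then diluting to 0.2% w/v. Mebendazole suspension was made the same way. Death was confirmed by moving worms into 50 °C warm water and looking for movement. Mean death time (min) taken from triplicate sets.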

[17] = Growth inhibition of DLA cells at 62.5 ug/mL after 3 hrs; type: functional; details: Mus musculus
In short: (§7)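 DLA and EAC cells passaged intraperitoneally in albino mice, harvested after 15–20 days and adjusted to 1 × 10⁶ cells/mL. Dilutions in Dulbecco's medium (500–31.25, some down to 3.91 µg/mL; 5-FU reference) mixed 1:1 with cells and held 3 h at 37 °C. Trypan blue exclusion gave % growth inhibition; CTC50 by graphical extrapolation.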

[18] = Growth inhibition of DLA cells at 31.25 ug/mL after 3 hrs; type: functional; details: Mus musculus; in short: as §7
[19] = Growth inhibition of DLA cells after 3 hrs; type: functional; details: Mus musculus; in short: as §7
[20] = Growth inhibition of EAC cells at 62.5 ug/mL after 3 hrs; type: functional; details: Mus musculus, Ehrlich; in short: as §7
[21] = Growth inhibition of EAC cells at 31.25 ug/mL after 3 hrs; type: functional; details: Mus musculus, Ehrlich; in short: as §7
[22] = Growth inhibition of EAC cells after 3 hrs; type: functional; details: Mus musculus, Ehrlich; in short: as §7
[23] = Growth inhibition of DLA cells at 15.63 ug/mL after 3 hrs; type: functional; details: Mus musculus; in short: as §7
[24] = Growth inhibition of DLA cells at 7.81 ug/mL after 3 hrs; type: functional; details: Mus musculus; in short: as §7
[25] = Growth inhibition of DLA cells at 3.91 ug/mL after 3 hrs; type: functional; details: Mus musculus; in short: as §7
[26] = Growth inhibition of EAC cells at 15.63 ug/mL after 3 hrs; type: functional; details: Mus musculus, Ehrlich; in short: as §7
[27] = Growth inhibition of EAC cells at 7.81 ug/mL after 3 hrs; type: functional; details: Mus musculus, Ehrlich; in short: as §7
[28] = Growth inhibition of EAC cells at 3.91 ug/mL after 3 hrs; type: functional; details: Mus musculus, Ehrlich; in short: as §7
[29] = Anthelmintic activity against Megascoplex konkanensis ICARBC 211 assessed as mean paralyzing time; type: functional; in short: as §5
[30] = Anthelmintic activity against Megascoplex konkanensis ICARBC 211 assessed as mean death time; type: functional; in short: as §5
Pontoscolex corethrurus [31] = assay: Anthelmintic activity against Pontoscolex corethrurus ICARBC 408 assessed as mean paralyzing time; type: functional; in short: as §5
Pontoscolex corethrurus [32] = assay: Anthelmintic activity against Pontoscolex corethrurus ICARBC 408 assessed as mean death time; type: functional; in short: as §6
[33] = Growth inhibition of EAC cells at 500 ug/mL after 3 hrs; type: functional; details: Mus musculus, Ehrlich; in short: as §7
[34] = Growth inhibition of EAC cells at 250 ug/mL after 3 hrs; type: functional; details: Mus musculus, Ehrlich; in short: as §7
[35] = Growth inhibition of DLA cells at 500 ug/mL after 3 hrs; type: functional; details: Mus musculus; in short: as §7
[36] = Growth inhibition of DLA cells at 250 ug/mL after 3 hrs; type: functional; details: Mus musculus; in short: as §7
[37] = Growth inhibition of DLA cells at 125 ug/mL after 3 hrs; type: functional; details: Mus musculus; in short: as §7
[38] = Growth inhibition of EAC cells at 125 ug/mL after 3 hrs; type: functional; details: Mus musculus, Ehrlich; in short: as §7

Row | SMILES | inhibition zone (IZ) (Bacillus subtilis [1]) [mm] | inhibition zone (IZ) (Staphylococcus aureus [2]) [mm] | inhibition zone (IZ) (Pseudomonas aeruginosa [3]) [mm] | inhibition zone (IZ) (Escherichia coli [4]) [mm] | inhibition zone (IZ) (Candida albicans [5]) [mm] | inhibition zone (IZ) (Microsporum audouinii [6]) [mm] | inhibition zone (IZ) (Trichophyton benhamiae [7]) [mm] | inhibition zone (IZ) (Aspergillus niger) [mm] | MIC (Bacillus subtilis [8]) [µg/mL] | MIC (Staphylococcus aureus [9]) [µg/mL] | MIC (Pseudomonas aeruginosa [10]) [µg/mL] | MIC (Escherichia coli [11]) [µg/mL] | MIC (Candida albicans [12]) [µg/mL] | MIC (Microsporum audouinii [13]) [µg/mL] | MIC (Trichophyton benhamiae [14]) [µg/mL] | Time (Eudrilus [15]) [min] | inhibition at 62.5 µg/mL [17] [%] | inhibition at 31.25 µg/mL [18] [%] | CC50 [19] [µM] | CC50 [22] [µM] | other results
1 | Cc1cc2nc(-c3ccc(O)c(C(=O)NCC(=O)N[C@@H](Cc4c[nH]c5ccccc45)C(=O)NCC(=O)N[C@@H](Cc4cnc[nH]4)C(=O)O)c3)[nH]c2cc1C (X1-GWGH-OH) | 14 | 10 | 24 | 18 | 20 | 11 | 16 | 16 | 6 (≈ 8.34 µM) | 12.5 (≈ 17.4 µM) | 6 (≈ 8.34 µM) | 12.5 (≈ 17.4 µM) | 6 (≈ 8.34 µM) | 6 (≈ 8.34 µM) | 6 (≈ 8.34 µM) | 10.89 | 100 | 100 | 6.15 | 12 | Time (Eudrilus [16]): 19.83 min; inhibition at 62.5 µg/mL [20]: 100%; inhibition at 31.25 µg/mL [21]: 92.8%; inhibition at 15.63 µg/mL [23]: 81.6%; inhibition at 7.81 µg/mL [24]: 60.5%; inhibition at 3.91 µg/mL [25]: 44.7%; inhibition at 15.63 µg/mL [26]: 75%; inhibition at 7.81 µg/mL [27]: 46.4%; inhibition at 3.91 µg/mL [28]: 10.7%; TIME [29]: 0.155 h; TIME [30]: 0.289 h; Time (Pontoscolex corethrurus [31]): 12.22 min; Time (Pontoscolex corethrurus [32]): 24.52 min
2 | O=c1[nH]cc(F)c(=O)[nH]1 [FLUOROURACIL] | – | – | – | – | – | – | – | – | – | – | – | – | – | – | – | – | 100 | 100 | 37.4 | 90.5 | inhibition at 500 µg/mL [33]: 100%; inhibition at 250 µg/mL [34]: 100%; inhibition at 15.63 µg/mL [23]: 73.7%; inhibition at 7.81 µg/mL [24]: 65.8%; inhibition at 3.91 µg/mL [25]: 42.1%; inhibition at 15.63 µg/mL [26]: 60.7%; inhibition at 7.81 µg/mL [27]: 32.1%; inhibition at 3.91 µg/mL [28]: 17.9%
3 | Cc1cc2nc(-c3c(I)cc(C(=O)N[C@@H](Cc4cnc[nH]4)C(=O)N4CCC[C@H]4C(=O)O)cc3I)[nH]c2cc1C | 16 | 13 | 27 | 18 | 25 | 10 | 13 | 14 | 6 (≈ 7.98 µM) | 12.5 (≈ 16.6 µM) | 6 (≈ 7.98 µM) | 12.5 (≈ 16.6 µM) | 6 (≈ 7.98 µM) | 25 (≈ 33.2 µM) | 6 (≈ 7.98 µM) | 13.37 | 28.9 | 13.2 | 583 | > 665 | Time (Eudrilus [16]): 23.86 min; inhibition at 500 µg/mL [35]: 52.6%; inhibition at 250 µg/mL [36]: 42.1%; inhibition at 125 µg/mL [37]: 34.2%; inhibition at 500 µg/mL [33]: 35.7%; inhibition at 250 µg/mL [34]: 28.6%; inhibition at 125 µg/mL [38]: 10.7%; inhibition at 62.5 µg/mL [20]: 10.7%; inhibition at 31.25 µg/mL [21]: 7.14%; TIME [29]: 0.228 h; TIME [30]: 0.373 h; Time (Pontoscolex corethrurus [31]): 17.38 min; Time (Pontoscolex corethrurus [32]): 29.33 min
